In ChEMBL document CHEMBL4028845, “Design, Synthesis, and Properties of a Potent Inhibitor of Pseudomonas aeruginosa Deacetylase LpxC” (J Med Chem, 2017):
Converted amounts (≈) assume the structure as drawn. The source made the active and inactive calls. The rule behind the calls is not given here.

Key:
[1] = test system: Stenotrophomonas maltophilia; experiment: Antibacterial activity against Stenotrophomonas maltophilia NB55011 after 18 to 24 hrs; format: functional
Procedure, shortened: (§1)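 Broth MIC per CLSI guidelines in cation-adjusted Mueller Hinton broth. Compounds were dissolved and serially diluted in DMSO (carbapenems in water) before addition to plates. Incubation was at 37 °C for 18−24 h. MIC is the lowest concentration preventing visible growth. MIC50/MIC90 are the concentrations inhibiting 50% or 90% of isolates tested.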

[2] = molecular target: Protein deacetylase HDAC6 (Homo sapiens, UniProt Q9UBN7); experiment: Inhibition of human HDAC6
Protein deacetylase HDAC6, sequence (Q9UBN7 whole entry): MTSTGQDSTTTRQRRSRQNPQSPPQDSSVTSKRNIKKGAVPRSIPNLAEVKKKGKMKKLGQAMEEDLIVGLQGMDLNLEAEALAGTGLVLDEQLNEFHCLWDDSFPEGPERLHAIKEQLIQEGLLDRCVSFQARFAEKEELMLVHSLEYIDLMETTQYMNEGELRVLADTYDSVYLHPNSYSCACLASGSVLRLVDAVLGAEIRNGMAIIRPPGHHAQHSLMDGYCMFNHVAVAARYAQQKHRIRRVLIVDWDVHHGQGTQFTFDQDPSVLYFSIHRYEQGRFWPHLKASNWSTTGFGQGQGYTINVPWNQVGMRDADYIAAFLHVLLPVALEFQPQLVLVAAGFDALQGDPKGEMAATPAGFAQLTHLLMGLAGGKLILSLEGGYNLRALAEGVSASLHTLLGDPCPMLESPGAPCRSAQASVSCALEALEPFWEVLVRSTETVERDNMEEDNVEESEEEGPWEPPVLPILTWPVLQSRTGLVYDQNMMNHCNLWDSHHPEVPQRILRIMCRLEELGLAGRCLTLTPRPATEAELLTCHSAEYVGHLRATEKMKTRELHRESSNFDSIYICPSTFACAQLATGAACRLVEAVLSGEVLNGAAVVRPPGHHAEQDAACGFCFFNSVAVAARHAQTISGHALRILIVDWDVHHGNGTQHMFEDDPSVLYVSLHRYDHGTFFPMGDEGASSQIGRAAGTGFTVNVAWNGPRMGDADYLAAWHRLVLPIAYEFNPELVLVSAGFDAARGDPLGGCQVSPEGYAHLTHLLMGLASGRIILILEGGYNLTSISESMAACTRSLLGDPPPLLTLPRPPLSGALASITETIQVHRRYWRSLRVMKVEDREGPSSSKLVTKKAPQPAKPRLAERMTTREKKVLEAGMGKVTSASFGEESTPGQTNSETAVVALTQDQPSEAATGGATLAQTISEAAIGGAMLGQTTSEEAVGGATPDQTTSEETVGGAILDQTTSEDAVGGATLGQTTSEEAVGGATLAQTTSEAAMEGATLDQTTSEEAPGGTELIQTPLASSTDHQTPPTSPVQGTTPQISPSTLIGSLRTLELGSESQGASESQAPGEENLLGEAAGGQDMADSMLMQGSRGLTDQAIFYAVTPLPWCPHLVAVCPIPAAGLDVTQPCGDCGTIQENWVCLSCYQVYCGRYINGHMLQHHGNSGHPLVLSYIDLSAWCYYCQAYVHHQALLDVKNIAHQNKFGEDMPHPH

Klebsiella oxytoca = experiment: Antibacterial activity against Klebsiella oxytoca NB30007 after 18 to 24 hrs; format: functional; procedure, shortened: as §1
Pseudomonas aeruginosa [3] = experiment: Antibacterial activity against Pseudomonas aeruginosa clinical isolate infected in iv dosed BalbC mouse neutropenic model assessed as concentration required to show bacterial stasis in lung administered as bid at 2 and 8 hrs post infection measured after 24 hrs
Pseudomonas aeruginosa [4] = experiment: Antibacterial activity against Pseudomonas aeruginosa NB52096 after 18 to 24 hrs; format: functional; procedure, shortened: as §1
[5] = Protein binding in mouse plasma; format: ADME, cell-free; conditions: read-out: PPB (converted)
Escherichia coli [6] = experiment: Antibacterial activity against efflux pump deficient Escherichia coli after 18 to 24 hrs; format: functional
Procedure, shortened: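 MIC per CLSI guidelines. Strains grown in cation-adjusted Mueller Hinton broth. Compounds dissolved in DMSO and serially diluted in DMSO (carbapenems in water) before addition to microtiter plates. Incubation at 37 °C for 18−24 h. MIC is the lowest concentration preventing visible growth.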

Histone deacetylase 3 = Histone deacetylase 3 (Homo sapiens, UniProt O15379); experiment: Inhibition of human HDAC3
Histone deacetylase 3, sequence (O15379 whole entry): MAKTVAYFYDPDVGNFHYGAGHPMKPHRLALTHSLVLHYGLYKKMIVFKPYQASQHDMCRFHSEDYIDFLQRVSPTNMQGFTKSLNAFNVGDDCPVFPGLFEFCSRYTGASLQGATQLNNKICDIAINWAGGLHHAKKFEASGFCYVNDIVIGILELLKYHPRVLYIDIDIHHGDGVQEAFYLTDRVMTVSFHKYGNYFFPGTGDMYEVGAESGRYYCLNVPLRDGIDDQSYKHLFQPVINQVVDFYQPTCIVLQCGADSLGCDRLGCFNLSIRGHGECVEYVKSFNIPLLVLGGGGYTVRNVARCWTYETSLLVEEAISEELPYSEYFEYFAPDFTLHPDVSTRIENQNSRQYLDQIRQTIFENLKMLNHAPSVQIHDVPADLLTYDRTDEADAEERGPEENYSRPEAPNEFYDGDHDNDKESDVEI

Histone deacetylase 9 = Histone deacetylase 9 (Homo sapiens, UniProt Q9UKV0); experiment: Inhibition of human HDAC9
Histone deacetylase 9, sequence (Q9UKV0 whole entry): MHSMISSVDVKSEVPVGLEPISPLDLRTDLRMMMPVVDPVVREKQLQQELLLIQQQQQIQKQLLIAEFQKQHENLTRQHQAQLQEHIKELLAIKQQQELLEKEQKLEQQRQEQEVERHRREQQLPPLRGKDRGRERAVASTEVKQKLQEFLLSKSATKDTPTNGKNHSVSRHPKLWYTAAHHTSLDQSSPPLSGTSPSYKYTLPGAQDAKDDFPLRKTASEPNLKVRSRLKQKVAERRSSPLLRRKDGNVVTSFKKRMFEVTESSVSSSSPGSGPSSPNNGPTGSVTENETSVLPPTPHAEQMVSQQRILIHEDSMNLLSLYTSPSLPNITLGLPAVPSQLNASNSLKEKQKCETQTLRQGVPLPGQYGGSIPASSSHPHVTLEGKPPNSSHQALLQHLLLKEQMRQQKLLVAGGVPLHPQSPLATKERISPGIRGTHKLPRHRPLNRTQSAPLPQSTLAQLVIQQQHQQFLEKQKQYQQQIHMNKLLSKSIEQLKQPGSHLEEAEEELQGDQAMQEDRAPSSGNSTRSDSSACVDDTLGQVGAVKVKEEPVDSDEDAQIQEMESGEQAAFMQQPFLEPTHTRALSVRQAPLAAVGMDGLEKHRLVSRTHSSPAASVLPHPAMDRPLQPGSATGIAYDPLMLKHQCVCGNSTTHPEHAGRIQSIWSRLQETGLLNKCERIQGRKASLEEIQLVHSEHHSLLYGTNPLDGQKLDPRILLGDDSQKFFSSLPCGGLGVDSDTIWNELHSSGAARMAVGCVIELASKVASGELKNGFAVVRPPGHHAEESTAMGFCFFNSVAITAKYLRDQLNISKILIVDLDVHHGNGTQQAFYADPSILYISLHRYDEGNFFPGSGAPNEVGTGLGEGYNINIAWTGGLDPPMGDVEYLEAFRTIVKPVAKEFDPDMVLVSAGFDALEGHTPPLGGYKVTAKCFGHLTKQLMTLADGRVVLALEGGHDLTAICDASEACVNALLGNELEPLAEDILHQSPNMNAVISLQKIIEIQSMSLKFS

[7] = Protein binding in human plasma; format: ADME, cell-free; conditions: read-out: PPB (converted)
Pseudomonas aeruginosa [8] = experiment: Antibacterial activity against hypersusceptible Pseudomonas aeruginosa Z61 after 18 to 24 hrs; format: functional; procedure, shortened: as §1
Alcaligenes = experiment: Antibacterial activity against Alcaligenes xylosus NB56002 after 18 to 24 hrs; format: functional; procedure, shortened: as §1
[9] = Cytotoxicity against human K562 cells assessed as reduction in cell viability after 72 hrs by WST1 assay; format: cell-based
Procedure, shortened: (§2)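 Cells were grown and assayed in medium with 10% heat-inactivated FBS and exposed to compound for 72 h. Metabolic activity was read as WST-1 cleavage to formazan at A450, with puromycin as positive control. CC50 (50% reduction in viability) was calculated from dose-response curves.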

[10] = Solubility of the compound at pH 6.8 by high throughput screening assay; format: physicochemical; conditions: buffer, read-out: solubility
[11] = Cytotoxicity against human HepG2 cells assessed as reduction in cell viability after 72 hrs by WST1 assay; format: cell-based; procedure, shortened: as §2
Klebsiella pneumoniae = experiment: Antibacterial activity against Klebsiella pneumoniae NB29018 after 18 to 24 hrs; format: functional; procedure, shortened: as §1
Histone deacetylase 2 = Histone deacetylase 2 (Homo sapiens, UniProt Q92769); experiment: Inhibition of human HDAC2
Histone deacetylase 2, sequence (Q92769 whole entry): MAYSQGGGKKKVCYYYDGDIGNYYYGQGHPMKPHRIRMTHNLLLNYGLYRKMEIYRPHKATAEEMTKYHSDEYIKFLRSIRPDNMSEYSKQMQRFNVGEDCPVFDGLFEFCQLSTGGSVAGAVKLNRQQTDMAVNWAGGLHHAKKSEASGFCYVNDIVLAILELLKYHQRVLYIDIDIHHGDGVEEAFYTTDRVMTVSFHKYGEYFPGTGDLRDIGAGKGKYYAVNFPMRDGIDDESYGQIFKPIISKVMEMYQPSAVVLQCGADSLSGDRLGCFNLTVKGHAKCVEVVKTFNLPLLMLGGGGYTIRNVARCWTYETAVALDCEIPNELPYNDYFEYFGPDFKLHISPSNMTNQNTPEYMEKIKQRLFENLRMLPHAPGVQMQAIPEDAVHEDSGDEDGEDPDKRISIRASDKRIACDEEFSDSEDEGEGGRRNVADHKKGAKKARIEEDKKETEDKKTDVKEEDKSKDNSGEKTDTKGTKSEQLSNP

Histone deacetylase 1 = Histone deacetylase 1 (Homo sapiens, UniProt Q13547); experiment: Inhibition of human HDAC1
Histone deacetylase 8 = Histone deacetylase 8 (Homo sapiens, UniProt Q9BY41); experiment: Inhibition of human HDAC8
Histone deacetylase 8, sequence (Q9BY41 whole entry): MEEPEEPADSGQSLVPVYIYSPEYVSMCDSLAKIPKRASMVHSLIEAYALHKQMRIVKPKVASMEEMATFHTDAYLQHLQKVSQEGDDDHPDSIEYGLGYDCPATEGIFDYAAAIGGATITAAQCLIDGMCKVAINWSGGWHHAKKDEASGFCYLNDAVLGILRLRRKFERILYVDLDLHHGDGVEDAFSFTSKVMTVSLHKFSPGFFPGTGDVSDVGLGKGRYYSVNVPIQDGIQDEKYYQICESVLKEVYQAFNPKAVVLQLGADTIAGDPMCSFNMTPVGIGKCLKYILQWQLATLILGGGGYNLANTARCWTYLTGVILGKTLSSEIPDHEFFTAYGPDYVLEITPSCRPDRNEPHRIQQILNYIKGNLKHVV

Histone deacetylase 7 = Histone deacetylase 7 (Homo sapiens, UniProt Q8WUI4); experiment: Inhibition of human HDAC7
Pseudomonas aeruginosa [12] = experiment: Antibacterial activity against Pseudomonas aeruginosa NB52001 after 18 to 24 hrs; format: functional; procedure, shortened: as §1
[13] = molecular target: Polyamine deacetylase HDAC10 (Homo sapiens, UniProt Q969S8); experiment: Inhibition of human HDAC10
Histone deacetylase 5 = Histone deacetylase 5 (Homo sapiens, UniProt Q9UQL6); experiment: Inhibition of human HDAC5
Histone deacetylase 5, sequence (Q9UQL6 whole entry): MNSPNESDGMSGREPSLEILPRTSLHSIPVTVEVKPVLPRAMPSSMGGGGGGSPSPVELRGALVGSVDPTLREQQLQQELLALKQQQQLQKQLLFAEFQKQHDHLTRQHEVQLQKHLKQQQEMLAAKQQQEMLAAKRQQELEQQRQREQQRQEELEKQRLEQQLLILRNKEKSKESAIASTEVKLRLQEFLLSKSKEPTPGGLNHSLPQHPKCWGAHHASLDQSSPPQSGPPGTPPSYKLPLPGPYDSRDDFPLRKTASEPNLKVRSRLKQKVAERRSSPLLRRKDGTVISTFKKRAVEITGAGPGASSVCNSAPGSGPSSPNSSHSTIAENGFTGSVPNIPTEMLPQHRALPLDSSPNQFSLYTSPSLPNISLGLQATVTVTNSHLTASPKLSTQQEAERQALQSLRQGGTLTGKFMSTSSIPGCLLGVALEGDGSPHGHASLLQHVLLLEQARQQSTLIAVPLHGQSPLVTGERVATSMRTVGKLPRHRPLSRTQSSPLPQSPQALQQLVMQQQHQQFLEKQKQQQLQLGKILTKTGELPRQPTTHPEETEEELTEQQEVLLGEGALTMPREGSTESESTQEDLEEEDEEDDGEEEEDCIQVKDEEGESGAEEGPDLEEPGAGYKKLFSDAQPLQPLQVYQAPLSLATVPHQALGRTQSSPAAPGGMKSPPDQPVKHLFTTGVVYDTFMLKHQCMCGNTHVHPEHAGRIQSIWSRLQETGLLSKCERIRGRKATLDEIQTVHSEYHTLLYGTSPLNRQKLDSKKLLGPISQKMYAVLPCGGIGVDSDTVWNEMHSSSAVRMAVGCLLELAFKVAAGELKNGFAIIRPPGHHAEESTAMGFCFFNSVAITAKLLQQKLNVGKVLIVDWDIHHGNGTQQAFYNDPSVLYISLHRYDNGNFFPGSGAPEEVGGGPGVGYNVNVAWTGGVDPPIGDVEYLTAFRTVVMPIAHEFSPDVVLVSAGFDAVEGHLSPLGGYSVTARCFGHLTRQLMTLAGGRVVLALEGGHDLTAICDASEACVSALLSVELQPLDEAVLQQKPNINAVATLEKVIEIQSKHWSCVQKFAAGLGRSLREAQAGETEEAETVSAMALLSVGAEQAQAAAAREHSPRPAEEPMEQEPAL

Pseudomonas aeruginosa [14] = experiment: Antibacterial activity against Pseudomonas aeruginosa clinical isolate infected in iv dosed BalbC mouse neutropenic model assessed as concentration required to show reduction in bacterial burden in lung of 2 log below stasis administered as bid at 2 and 8 hrs post infection measured after 24 hrs
Pseudomonas aeruginosa [15] = experiment: Antibacterial activity against Pseudomonas aeruginosa PAO1 K767 after 18 to 24 hrs; format: functional; procedure, shortened: as §1
Histone deacetylase 11 = Histone deacetylase 11 (Homo sapiens, UniProt Q96DB2); experiment: Inhibition of human HDAC11
Histone deacetylase 11, sequence (Q96DB2 whole entry): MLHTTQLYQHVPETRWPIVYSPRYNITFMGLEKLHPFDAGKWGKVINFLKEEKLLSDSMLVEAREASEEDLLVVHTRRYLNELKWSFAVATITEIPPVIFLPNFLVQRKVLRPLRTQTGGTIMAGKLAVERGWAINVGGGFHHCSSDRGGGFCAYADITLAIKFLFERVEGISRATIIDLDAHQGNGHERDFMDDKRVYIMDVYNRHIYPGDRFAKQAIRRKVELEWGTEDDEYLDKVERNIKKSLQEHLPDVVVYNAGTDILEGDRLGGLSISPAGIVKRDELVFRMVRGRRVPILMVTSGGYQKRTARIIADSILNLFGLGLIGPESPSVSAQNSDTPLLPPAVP

Pseudomonas aeruginosa [16] = experiment: Antibacterial activity against Pseudomonas aeruginosa ATCC 27853 in CD1 mouse thigh infection model assessed as reduction in bacterial burden in thigh at 160 to 320 mg/kg, iv administered at 2 hrs post infection measured after 24 hrs
Pseudomonas aeruginosa [17] = experiment: Antibacterial activity against Pseudomonas aeruginosa clinical isolate after 18 to 24 hrs; format: functional
Klebsiella aerogenes = experiment: Antibacterial activity against Enterobacter aerogenes NB24004 after 18 to 24 hrs; format: functional; procedure, shortened: as §1
Pseudomonas aeruginosa [18] = experiment: Antibacterial activity against mexAB-oprM deficient Pseudomonas aeruginosa K1119 after 18 to 24 hrs; format: functional; procedure, shortened: as §1
Burkholderia cepacia = experiment: Antibacterial activity against Burkholderia cepacia NB49016 after 18 to 24 hrs; format: functional; procedure, shortened: as §1
Escherichia coli [19] = experiment: Antibacterial activity against Escherichia coli NB27047 after 18 to 24 hrs; format: functional; procedure, shortened: as §1
[20] = Protein binding in rat plasma; format: ADME, cell-free; conditions: read-out: PPB (converted)
Proteus mirabilis = experiment: Antibacterial activity against Proteus mirabilis NB32022 after 18 to 24 hrs; format: functional; procedure, shortened: as §1
Histone deacetylase 4 = Histone deacetylase 4 (Homo sapiens, UniProt P56524); experiment: Inhibition of human HDAC4
Acinetobacter baumannii = experiment: Antibacterial activity against Acinetobacter baumannii NB48015 after 18 to 24 hrs; format: functional; procedure, shortened: as §1

SMILES: CC#CCOc1ccc(C(=O)N[C@H](C(=O)NO)C(C)(C)N)cc1
- MIC [1]: 32 µg/mL (≈ 100 µM)
- IC50 [2]: > 30 µM
- MIC (Klebsiella oxytoca): 16 µg/mL (≈ 50.1 µM)
- Activity (Pseudomonas aeruginosa [3]): 7.1 mg/kg/day
- MIC (Pseudomonas aeruginosa [4]): 2 µg/mL (≈ 6.26 µM)
- fraction unbound [5]: 0.772
- MIC (Escherichia coli [6]): 1 to 2 µg/mL (≈ 3.13 to 6.26 µM)
- IC50 (Histone deacetylase 3): > 30 µM
- IC50 (Histone deacetylase 9): > 30 µM
- fraction unbound [7]: 0.193
- MIC (Pseudomonas aeruginosa [8]): 0.25 µg/mL (≈ 0.783 µM)
- MIC (Alcaligenes): 16 µg/mL (≈ 50.1 µM)
- CC50 at 72 h [9]: > 295 µM
- solubility [10]: > 327 µg/mL
- CC50 at 72 h [11]: > 295 µM
- MIC (Klebsiella pneumoniae): 16 µg/mL (≈ 50.1 µM)
- IC50 (Histone deacetylase 2): > 30 µM
- IC50 (Histone deacetylase 1): > 30 µM
- IC50 (Histone deacetylase 8): > 30 µM
- IC50 (Histone deacetylase 7): > 30 µM
- MIC (Pseudomonas aeruginosa [12]): 1 µg/mL (≈ 3.13 µM)
- IC50 [13]: > 30 µM
- IC50 (Histone deacetylase 5): > 30 µM
- Activity (Pseudomonas aeruginosa [14]): 20 mg/kg/day
- MIC (Pseudomonas aeruginosa [15]): 0.5 µg/mL (≈ 1.57 µM)
- IC50 (Histone deacetylase 11): > 30 µM
- Activity (Pseudomonas aeruginosa [16]): Active
- MIC50 (Pseudomonas aeruginosa [17]): 1 µg/mL (≈ 3.13 µM)
- MIC90 (Pseudomonas aeruginosa [17]): 2 µg/mL (≈ 6.26 µM)
- MIC (Klebsiella aerogenes): > 128 µg/mL
- MIC (Pseudomonas aeruginosa [18]): 0.06 µg/mL (≈ 0.188 µM)
- MIC (Burkholderia cepacia): 32 µg/mL (≈ 100 µM)
- MIC (Escherichia coli [19]): 64 µg/mL (≈ 200 µM)
- fraction unbound [20]: 0.779
- MIC (Proteus mirabilis): 64 µg/mL (≈ 200 µM)
- IC50 (Histone deacetylase 4): > 30 µM
- MIC (Acinetobacter baumannii): > 128 µg/mL
